According to PMC9441147 (Drug Design, Development and Therapy, 2022):
Converted amounts (≈) assume the structure as drawn.

What was measured:
[1] = In vitro rat plasma protein binding; assay type: in vitro ADME
[2] = tested on: phosphorylated STAT3-positive cell nuclei; assay: pSTAT3 immunohistochemistry of lung sections, OVA-challenged rats; assay type: in vivo, rat; details: OVA/AZD4604 1 mg/kg versus OVA/vehicle
[3] = tested on: STAT5a phosphorylation; assay: pSTAT5a in whole lung homogenate, OVA-challenged rats; assay type: in vivo, rat; details: IT dosing, 2 hours after OVA challenge, vs OVA/vehicle
In short: (§1)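 In the OVA-sensitized, OVA-challenged rat model, test compound was given IT 1 h before challenge. Post-caval lung lobes taken 2 h after challenge were powderized in liquid nitrogen and lysed in buffer with protease/phosphatase inhibitors. Protein was measured by Bradford assay. Lysate (10 µg protein) was run on MSD phospho-STAT3/STAT5a/STAT5b/Akt(T308) plates, and blank-subtracted electrochemiluminescence was read.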

[4] = tested on: pAkt; assay: pAkt analysis in lung tissue, OVA rat model; assay type: in vivo; details: lung tissue 2 hours after OVA challenge
In short: as §1

[5] = tested on: IL-13-induced STAT6 phosphorylation in human CD14+ monocytes; assay: IL-13-induced STAT6 phosphorylation in monocytes; assay type: cell-based; details: Monocyte, read-out: IC50, IL-13, STAT6
In short: (§2)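 PBMCs were isolated by density gradient from healthy human donor blood, sometimes enriched for lymphocytes or monocytes, and rested. Cells were preincubated with serially diluted test compound (DMSO vehicle), then stimulated with the relevant cytokine. They were fixed (formaldehyde), permeabilized and stained for phospho-STAT, with isotype-control gates and surface-marker cell gating. Flow cytometry gave % phospho-STAT+ cells. Inhibition was calculated versus vehicle-treated stimulated cells to derive IC50.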

[6] = tested on: OVA-challenged rats; assay: Airway and lung inflammation in OVA-induced rat model of asthma; assay type: in vivo; details: IT
In short: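 Rats sensitized IP with OVA (100 µg/rat) in aluminium/magnesium hydroxide on days 0, 14, 21 and challenged day 28 with 1% aerosolized OVA for 30 min. Test compound was given IT under isoflurane at 1 mL/kg, 1 h before challenge (100–3000 µg/kg). BAL (2 × 3 mL RPMI) was taken 24 h post-challenge. Leukocytes were counted automatically, with differentials from Wright-stained cytospins; n=7–10/group.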

[7] = tested on: NF-κB; assay: NF-κB p65 analysis in lung tissue, OVA rat model; assay type: in vivo; details: lung tissue 2 hours after OVA challenge
In short: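 In the OVA-sensitized, OVA-challenged rat model, test compound was given IT 1 h before challenge. Lungs were powderized 2 h after challenge and nuclear extracts prepared with a nuclear extraction kit. Nuclear extract (10 µg) was assayed for NF-κB p65 activation by TransAm ELISA-type assay.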

[8] = Lung and plasma PK after single intratracheal dose in treatment-naïve rats; assay type: in vivo; details: rat
In short: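 Treatment-naïve rats were given a single IT dose, at a lung-deposited dose of 52 or 30 µg/kg depending on compound. Plasma and lungs were sampled at 0.03, 0.5, 2, 6, 8 and 24 h, three animals per time point. Post-caval lobes were bead-homogenized in Ringer's solution. Samples were protein-precipitated with acetonitrile containing 0.2% formic acid and internal standard, then analysed by LC-MS/MS.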

[9] = tested on: TSLP-induced production of CCL17 in human CD14+ monocytes; assay: TSLP-induced CCL17 release in monocytes; assay type: cell-based; details: Monocyte, read-out: IC50, TSLP, CCL17
In short: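 Human monocytes were taken from PBMCs isolated by density gradient from healthy donor blood. They were preincubated with serially diluted test compound (DMSO vehicle), then stimulated with recombinant TSLP. Supernatants were collected by brief centrifugation, and released CCL17 was quantified by ELISA or MSD U-plex immunoassay. Reduction versus vehicle-treated stimulated cells gave IC50.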

[10] = tested on: STAT3 phosphorylation; assay: pSTAT3 in whole lung homogenate, OVA-challenged rats; assay type: in vivo, rat; details: IT dosing, 2 hours after OVA challenge, vs OVA/vehicle
In short: as §1

[11] = Thermodynamic solubility, pH 7.4; assay type: physicochemical
[12] = In vivo plasma PK after IV dosing in rats; details: rat
In short: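 Rats received a single IV bolus of test compound, at 1.0 or 0.5 mg/kg depending on compound; n=2. Plasma was then sampled to derive clearance, steady-state volume of distribution and terminal half-life.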

[13] = Caco-2 permeability, pH 6.5; assay type: in vitro ADME; details: human, Caco-2, pH 6.5
[14] = tested on: IFNα-induced STAT1 phosphorylation in human T cells or monocytes; assay: IFNα-induced STAT1 phosphorylation, flow cytometry; assay type: cell-based; details: read-out: IC50, IFNα, STAT1
In short: as §2

[15] = Kinetic solubility, pH 6.8; assay type: physicochemical; details: pH 6.8, aqueous buffer, kinetic from dmso stock
[16] = biological target: T1, JAK3 (Homo sapiens, UniProt P52333); assay: JAK3 enzymatic assay, 1 mM ATP; assay type: biochemical
T1 sequence (P52333 1-1124): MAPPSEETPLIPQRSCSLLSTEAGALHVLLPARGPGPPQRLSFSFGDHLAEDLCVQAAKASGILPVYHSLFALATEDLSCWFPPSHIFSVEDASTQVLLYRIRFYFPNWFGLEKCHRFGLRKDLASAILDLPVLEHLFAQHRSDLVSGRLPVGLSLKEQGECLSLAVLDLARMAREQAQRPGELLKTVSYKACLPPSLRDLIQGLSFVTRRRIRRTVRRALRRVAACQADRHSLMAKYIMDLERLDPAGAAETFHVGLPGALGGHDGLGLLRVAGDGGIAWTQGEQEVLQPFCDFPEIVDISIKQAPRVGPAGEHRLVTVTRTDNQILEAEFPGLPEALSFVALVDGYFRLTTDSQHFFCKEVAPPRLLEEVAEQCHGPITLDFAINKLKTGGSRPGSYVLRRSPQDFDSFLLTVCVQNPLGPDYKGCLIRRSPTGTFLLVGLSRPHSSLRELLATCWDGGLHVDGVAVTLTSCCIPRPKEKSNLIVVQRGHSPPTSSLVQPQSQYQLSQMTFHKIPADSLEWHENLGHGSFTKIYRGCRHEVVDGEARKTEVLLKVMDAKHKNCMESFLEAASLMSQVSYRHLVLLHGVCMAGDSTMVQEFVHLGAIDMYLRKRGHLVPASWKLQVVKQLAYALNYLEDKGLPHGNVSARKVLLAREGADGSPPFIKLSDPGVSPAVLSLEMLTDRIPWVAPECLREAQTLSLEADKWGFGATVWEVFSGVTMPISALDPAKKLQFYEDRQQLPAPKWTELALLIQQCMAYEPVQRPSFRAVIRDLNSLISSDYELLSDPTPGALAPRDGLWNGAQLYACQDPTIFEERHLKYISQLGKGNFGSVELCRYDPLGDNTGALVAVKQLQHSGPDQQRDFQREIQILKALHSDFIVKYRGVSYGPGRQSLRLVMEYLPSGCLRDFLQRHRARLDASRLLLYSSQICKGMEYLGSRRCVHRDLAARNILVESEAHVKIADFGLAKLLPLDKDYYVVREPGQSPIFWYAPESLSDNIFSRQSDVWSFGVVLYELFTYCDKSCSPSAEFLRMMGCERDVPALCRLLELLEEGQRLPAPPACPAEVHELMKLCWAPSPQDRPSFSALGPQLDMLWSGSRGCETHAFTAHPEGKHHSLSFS

[17] = tested on: IL-2-induced STAT5 phosphorylation in human T cells; assay: IL-2-induced STAT5 phosphorylation in human T cells, flow cytometry; assay type: cell-based; details: T-cell, read-out: IC50, IL-2, STAT5 (human)
In short: as §2

[18] = tested on: IL-12-induced STAT4 phosphorylation in human CD3+ T cells and CD56+ NK cells; assay: IL-12-induced STAT4 phosphorylation, flow cytometry; assay type: cell-based; details: T-cell, read-out: IC50, IL-12, STAT4
In short: as §2

[19] = tested on: IL-4-induced STAT6 phosphorylation in human CD4+ T cells; assay: IL-4-induced STAT6 phosphorylation, flow cytometry; assay type: cell-based; details: read-out: IC50, IL-4, STAT6
In short: as §2

[20] = tested on: STAT5b phosphorylation; assay: pSTAT5b in whole lung homogenate, OVA-challenged rats; assay type: in vivo, rat; details: IT dosing, 2 hours after OVA challenge, vs OVA/vehicle
In short: as §1

[21] = Basic pKa, measured; assay type: physicochemical
[22] = biological target: JAK1 (Homo sapiens, UniProt P23458); details: biochemical assays; cited from earlier work
Sequence of JAK1 (P23458 whole entry): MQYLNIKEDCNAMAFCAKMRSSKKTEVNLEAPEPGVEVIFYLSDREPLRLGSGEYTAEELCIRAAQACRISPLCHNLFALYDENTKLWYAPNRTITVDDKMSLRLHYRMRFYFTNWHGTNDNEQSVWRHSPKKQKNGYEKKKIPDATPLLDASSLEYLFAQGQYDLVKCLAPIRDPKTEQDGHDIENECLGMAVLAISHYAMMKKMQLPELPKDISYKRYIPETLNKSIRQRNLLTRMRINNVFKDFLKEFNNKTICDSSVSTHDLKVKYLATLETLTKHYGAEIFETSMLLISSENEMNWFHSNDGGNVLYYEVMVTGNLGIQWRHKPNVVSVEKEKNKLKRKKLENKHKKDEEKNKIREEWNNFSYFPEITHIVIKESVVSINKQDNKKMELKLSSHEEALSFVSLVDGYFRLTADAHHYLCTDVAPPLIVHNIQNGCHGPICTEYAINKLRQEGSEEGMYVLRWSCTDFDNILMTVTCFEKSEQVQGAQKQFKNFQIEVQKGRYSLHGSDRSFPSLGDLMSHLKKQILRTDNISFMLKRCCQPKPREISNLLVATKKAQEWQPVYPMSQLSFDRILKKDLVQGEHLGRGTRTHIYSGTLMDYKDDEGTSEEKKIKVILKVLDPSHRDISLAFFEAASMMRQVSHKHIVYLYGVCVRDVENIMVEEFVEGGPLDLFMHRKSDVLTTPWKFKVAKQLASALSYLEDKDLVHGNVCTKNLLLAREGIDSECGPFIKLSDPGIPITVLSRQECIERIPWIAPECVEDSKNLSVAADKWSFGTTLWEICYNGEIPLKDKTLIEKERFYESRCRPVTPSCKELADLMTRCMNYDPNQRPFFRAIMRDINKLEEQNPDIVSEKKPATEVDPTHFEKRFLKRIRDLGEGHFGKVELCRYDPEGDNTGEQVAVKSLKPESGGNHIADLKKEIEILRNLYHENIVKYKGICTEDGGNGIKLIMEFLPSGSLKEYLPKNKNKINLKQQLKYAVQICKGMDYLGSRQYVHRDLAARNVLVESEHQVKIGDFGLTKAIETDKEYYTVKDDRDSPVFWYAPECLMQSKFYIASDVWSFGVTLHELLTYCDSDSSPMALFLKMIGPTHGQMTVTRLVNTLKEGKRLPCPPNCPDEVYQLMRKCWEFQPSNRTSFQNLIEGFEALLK

Compound: COC[C@H](C(=O)Nc1cccc2c(-c3nc(Nc4cccc(S(C)(=O)=O)c4F)ncc3F)c[nH]c12)N1CCN(C)CC1 [AZD4604]
- In vitro rat plasma protein binding, % free [1]: 10.4 % free
- proportion of phosphorylated STAT3-positive cell nuclei in endothelium and bronchial epithelium ([2]; P < 0.01): significantly reduced
- proportion of phosphorylated STAT3-positive cell nuclei in the alveolar epithelium ([2]; P < 0.05): significantly reduced
- STAT5a phosphorylation in whole lung homogenates [3]: dose-dependently inhibited
- effect on pAkt [4]: no significant effect
- IC50 [5]: 23.1 nM
- eosinophil numbers in BALF ([6]; 24 hours after OVA challenge, vs OVA/vehicle): numerically reduced
- eosinophil numbers in lung tissue ([6]; 24 hours after OVA challenge, vs vehicle, to levels seen in saline-challenged animals): reduced
- cytokines eotaxin and IL-1β in BALF ([6]; vs OVA/vehicle): numerically lowered
- levels of lymphocytes, neutrophils, and macrophages in BALF ([6]; vs OVA/vehicle): numerically lowered
- effect on NF-κB [7]: no significant effect
- proportion of the dose remaining in whole lung tissue 24 hours after administration ([8]; IT, assuming 100% lung deposition): 0.3%
- half-life ([8]; lung, inhaled or intranasal): ~5 h
- half-life ([8]; lung, other: intratracheal): 5 h
- half-life ([8]; plasma, inhaled or intranasal): ~5 h
- IC50 [9]: 57 nM
- STAT3 phosphorylation in whole lung homogenates [10]: dose-dependently inhibited
- solubility thermodynamic [11]: 6.6 µM (≈ 3.96 µg/mL)
- Vd [12]: 9.9 L/kg
- clearance [12]: 33 mL/min/kg
- half-life [12]: 4.2 h
- Papp [13]: 6.7 ×10⁻⁶ cm/s
- IC50 [14]: 1.2 nM
- solubility kinetic [15]: 18 µM (≈ 10.8 µg/mL)
- IC50 [16]: > 10000 nM
- IC50 [17]: 21 nM
- IC50 [18]: 98 nM
- IC50 [19]: 16.9 nM
- STAT5b phosphorylation in whole lung homogenates [20]: dose-dependently inhibited
- pKa [21]: 7.9

Compound: CN(CCC#N)C1CCN(C(=O)Cn2cc(NC(=O)c3cnn4cccnc34)c(-c3cc(Cl)ccc3OC(F)F)n2)CC1 [GDC-0214]
- increased selectivity for JAK1 over JAK2 [22]: twofold

Compound: CN(CCC#N)C1CCN(C(=O)Cn2cc(NC(=O)c3cnn4cccnc34)c(-c3cc(Cl)ccc3OC(F)F)n2)CC1 [iJak-381]
- increased selectivity for JAK1 over JAK2 [22]: sixfold
